# Sampled rows, rich in hits. Any-hit rate of the full collection: about 6.1%.
# WT yeast gro inh = growth inhibition of WT strain, primary screen, mitochondrial fusion inhibitor project, WT and mutant strains, chemical genetic; mitochondrial fusion phenotypic screen; inhibition, % at 10 µM; hit rate 2.1% among 190,000; AID 1362, 2008; in the data active = inhibition above about 58%; tested in S. cerevisiae
# Yeast lifespan up = compounds extending yeast replicative lifespan, primary screen, S. cerevisiae, OD615 | S. cerevisiae growth with nicotinamide; deaD strain in restrictive glucose medium | inhibition of the nicotinamide effect, % at 10 µM | hit rate 0.68% among 130,000 | AID 775, 2007;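 active = inhibition above a set limit, placed 3 SD over the median of all compounds, cut at about 26% in these data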;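 also: 0% = nicotinamide-treated wells and 100% = cells grown without nicotinamide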
#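 Assay system: DeaD-strain S. cerevisiae. Medium: CSMM-D glucose medium, restrictive. Reagent: nicotinamide, 1.5 mM, co-present with compound. Compound: 10 µM single point, 0.25% DMSO. Schedule: culture preincubation 4 h, compound exposure 48 h, both 30 °C. Detection: absorbance at 615 nm.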
# RAM network inh = inhibitors of the yeast RAM network, primary screen, dse1pr::URA3 reporter, 5-FOA selection; S. cerevisiae dse1pr::URA3 reporter, 5-FOA growth OD615, 2 d; analog-sensitive cbk1-as2 kinase mutant strain; inhibition, % at 50 µM; hit rate 1.8% among 190,000;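 active = inhibition above a set limit, 3 SD over mean compound inhibition, cut at about 8.4% in these data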;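 also: 0% = DMSO-only wells with no growth and 100% = 10 µM 1-NA-PP1 full growth; inhibition rescues growth on 5-FOA so higher OD means more RAM inhibition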
# Measles CPE = compounds protecting cells from measles virus cytopathic effect, primary screen, measles RdRp inhibitor project, single point, MLSMR library, absorbance. Measles virus-infected cells, CPE protection. protection (pct of control), % at 4 µM. hit rate 1.5% among 140,000. AID 841, 2007; in the data active = protection mostly above about 24%, no sharp cut-off; inactive = mostly below about 26%
# Yeast growth inh = growth inhibitors of yeast BB579 in restrictive medium, primary screen, yeast lifespan-shortening project, S. cerevisiae; hit rate 0.51% among 140,000; inhibition, % at 10 µM; AID 804, 2007; OD615, 48 h;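 active = inhibition above a set limit, 3 SD over the mean compound inhibition, cut at about 44% in these data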
#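 Test system: DeaD yeast strain BB579 / Buffer or medium: restrictive glucose-based CSMM-D medium / Doses: single 10 µM dose / Schedule: 4 h cell preincubation, 48 h compound exposure, 30 °C humidified / Technique: culture absorbance at 615 nm / Controls: amphotericin B positive control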
# DAT uptake mod = changed hDAT dopamine uptake under cocaine IC80, either direction, primary screen, cocaine antagonist project, cell-based, LLC-PK1 hDAT, [14C]-dopamine uptake, MLSMR; Sodium-dependent dopamine transporter (Homo sapiens), Q01959; LLC-PK1 hDAT cells, [14C]-dopamine uptake with cocaine IC80; actives deviate in either direction; B-score at 10 µM; hit rate 1.3% among 110,000; AID 449768, 2010;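 active = Z score or B-score, a plate-position-corrected score, falls beyond the plate's 99.7% confidence bounds, in either direction; inactive = both scores lie inside the 99.7% bounds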;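 also: scored against the spread of the other compound wells on the same plate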
# Target sequence (Q01959 whole entry, looked up): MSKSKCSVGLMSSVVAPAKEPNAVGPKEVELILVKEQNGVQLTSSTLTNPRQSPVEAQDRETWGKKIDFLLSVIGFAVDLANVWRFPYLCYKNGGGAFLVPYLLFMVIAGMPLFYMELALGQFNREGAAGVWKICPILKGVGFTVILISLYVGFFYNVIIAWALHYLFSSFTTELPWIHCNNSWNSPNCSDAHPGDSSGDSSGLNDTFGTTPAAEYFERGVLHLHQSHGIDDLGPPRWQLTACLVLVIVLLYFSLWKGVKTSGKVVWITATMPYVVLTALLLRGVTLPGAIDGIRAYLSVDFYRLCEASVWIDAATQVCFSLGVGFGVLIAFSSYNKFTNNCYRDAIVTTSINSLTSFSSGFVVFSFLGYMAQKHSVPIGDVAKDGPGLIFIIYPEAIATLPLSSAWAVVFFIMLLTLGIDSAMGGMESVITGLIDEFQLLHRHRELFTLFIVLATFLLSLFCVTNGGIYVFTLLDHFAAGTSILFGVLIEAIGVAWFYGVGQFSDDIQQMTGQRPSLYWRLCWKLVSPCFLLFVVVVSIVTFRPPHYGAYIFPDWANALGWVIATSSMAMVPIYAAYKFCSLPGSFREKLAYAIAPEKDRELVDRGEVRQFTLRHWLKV
# Active calls of the source: *; . = no result given; ! = a repeat was not active.
SMILES,WT yeast gro inh,Yeast lifespan up,RAM network inh,Measles CPE,Yeast growth inh,DAT uptake mod
Cc1nc2scc(-c3ccc(Cl)cc3)c2c(=O)o1,-16,8,1,13,-21,-0.33
COc1ccc(N2CCN(C(=O)CCNS(=O)(=O)c3cccs3)CC2)cc1,-12,-5,2,10,-38,11*
O=S(=O)(/N=C/c1c(O)ccc2ccccc12)c1cccs1,-6,30*,-1,9,-20,-2.5
Cc1ccc(-c2noc(CN(C(=O)C34CC5CC(CC(C5)C3)C4)C(C)C)n2)cc1,10,-21,3,5,-35,-0.052
CC(C)NC(=O)C(Sc1ccccc1)c1ccccc1 (stereo not given),6,1,0,30*,-74,-0.67
O=[N+]([O-])c1cnc(N2CCCCC2)c([N+](=O)[O-])c1,-5,3,1,17,-27,.
CC(=O)N1C(=O)/C(=C2\SC(=S)N(c3c(C)n(C)n(-c4ccccc4)c3=O)C2=O)c2ccccc21,-3,5,6,17,-10,.
N/C(Cc1ccc([N+](=O)[O-])cc1)=N\OC(=O)COc1cccc2ccccc12,10,-7,10*,3,-12,-0.54
Cc1ccc2cc3cc(C(=O)N(CC(=O)NC4CCCC4)c4cccc(C)c4C)sc3nc2c1,55,-8,5,11,-32,-0.88
CC(C)(C)C(=O)Cn1ncc(Br)c(Br)c1=O,9,.,2,.,.,.
Cc1ccc(NC(=O)C(Cc2ccccc2)NC(=O)c2ccco2)cc1 (stereo not given),5,-2,6,8,-31,0.19
N#CCCn1c(Cl)nc2ccccc21,1,-2,1,14,-19,-1.1
CC1(C)CC(=O)C(C=NCC2CCN(C(=O)Nc3ccc(Cl)c(Cl)c3)CC2)=C(O)C1,7,2,1,11,-40,-0.54
COc1ccc(OC)c(NC(=S)N2CCN(C/C=C/c3ccccc3)CC2)c1,18,43*,-1,6,-37,0.24
COc1ccc(/C=N/Nc2nc(Nc3ccccc3)nc(N3CCCCC3)n2)cc1OC,26,-11,0,5,-49,-0.35
O=c1c2sccc2n(Cc2cccc(F)c2)c(=O)n1-c1ccc(F)cc1,-4,1,5,5,-45,.
COc1ccccc1NC(=O)c1cccc(NC(=O)c2ccco2)c1,74*,-26,-1,18,-31,0.68
COc1ccc([N+](=O)[O-])cc1NC(=O)c1ccco1,4,.,0,.,.,.
Cc1c(C(=O)Nc2ccc(Oc3ccccc3)cc2)sc2nc3n(c(=O)c12)CCC3,61*,-12,2,15,-27,0.41
CCCc1[nH]nc2c1C(c1ccc(OC)c(CSC3=NCCS3)c1)C(C#N)=C(N)O2 (stereo not given),57,-3,1,28*,-39,-0.035
CC1CCN(c2ccccc2NC(=O)c2ccc(N3CCOCC3)c([N+](=O)[O-])c2)CC1,8,-13,5,7,-58,-0.14
Cc1cc(N=Nc2ccccc2)c(NCC(O)C(O)C(O)CO)cc1C (stereo not given),9,.,10*,.,.,.
CCOc1ccccc1NC(=O)CCN(c1ccc(C)cc1)S(=O)(=O)c1ccccc1,8,-1,9.2*,4,-17,.
Cc1cc(C)nc(SC2=CS(=O)(=O)c3ccccc32)n1,-5,-9,1,26,-7,-7.7*
O=C(c1ccc(-c2ccccc2)cc1)c1ccccc1C(=O)N1CCOCC1,-2,-24,2,3,-43,1.3
SMILES,WT yeast gro inh,Yeast lifespan up,RAM network inh,Measles CPE,Yeast growth inh,DAT uptake mod
Cc1ccc(S(=O)(=O)N2CCOCC2)cc1C(=O)Nc1cccc(S(=O)(=O)N2CCCC2)c1,3,.,1,.,.,.
CC(C)n1nc(C(=O)Oc2ccc(Cl)cc2)c2ccccc2c1=O,-7,29*,7,43,-32,.
S=c1[nH]nc(-c2ccc3ccccc3n2)n1-c1cc(Cl)cc(Cl)c1,60*,4,4,10,-38,.
CN(C)c1ccc(C2SCCN2C(=O)c2ccc([N+](=O)[O-])cc2)cc1 (stereo not given),44,-3,0,3,-15,.
COc1ccccc1NC(=O)c1ccc(COc2ccccc2OC)o1,-1,-25,5,1,-32,-0.48
COc1cc(/C=C2\SC(=O)N(CCNC(=O)c3cnc(C)cn3)C2=O)cc(OC)c1OC,-2,-6,1,17,-13,.
CCc1ccc(C2CC(c3ccc(C)cc3)Nc3nc(N)nn32)cc1 (stereo not given),16,2,3,16,-12,-2.5*
N#Cc1ccc(OCc2nnc(SCC(=O)c3ccccc3)n2-c2ccccc2)cc1,13,.,1,21,7,-0.41
Cc1nnsc1NC(=O)OCc1ccc(C(C)(C)C)cc1,19,-7,2,10,-19,0.88
Cc1cccc2cc(CN(Cc3ccco3)C(=O)NC3CCCCC3)c(=O)[nH]c12,-4,-10,3,7,-25,2.4*
Cn1c(O)c(/C=N/Nc2ccccc2)c(=O)n(C)c1=O,67*,.,0,.,.,.
COc1ccc(-n2ncc3c(NCCCn4ccnc4)ncnc32)cc1,0,-11,0,66*,5,-0.94
CCOC(=O)c1nnn(-c2nonc2-n2cccc2)c1CN1CCC(C)CC1,9,-12,0,5,-57,-0.29
Cc1ccc(Cl)cc1N1CCN(S(C)(=O)=O)CC1,2,-13,-1,5,6,0.77
Cc1ccc(OCCSCc2nnc(NC(=O)Nc3cccc(Cl)c3)s2)cc1,-10,6,8.4*,7,-4,.
CC(C)(C)c1ccc(C(=O)Nc2cccc([N+](=O)[O-])c2)cc1,62*,-4,2,7,-53,.
CC(C)Cn1c(=O)c(C(=O)Nc2cnccn2)c(O)c2ccccc21,-2,68*,1,2,-23,-0.093
CCOC(=O)c1c(NC(=O)C2C3C=CC(C3)C2C(=O)O)sc2c1CCC(CC)C2 (stereo not given),11,42*,1,29,-15,.
COc1ccc(C(=O)N[C@H](C(=O)N2CCN(c3ccccc3F)CC2)C(C)C)cc1,-14,.,5,.,.,.
CCCCN(C(=O)NC(=O)Nc1ccccc1OC)S(C)(=O)=O,38,-27,1,28*,-35,-0.73
CCCCC1=CC2=CC(=O)C(C)(OC(=O)CC)C(=O)C2=CN1C1CCCC1 (stereo not given),.,.,.,.,.,-2.3
On1c(-c2ccc(Cl)cc2)nc2ccccc21,79*,.,2,.,.,.
CCN(c1ccccc1)c1ncnc2c1cnn2-c1ccccc1,1,-7,3,49*,-43,1.7
O=C(CCc1nc(-c2ccccc2)no1)NCCc1ccccc1,62*,-21,0,11,-21,-0.64

# Screening results: PubChem, several laboratories
